Source: ChEMBL document CHEMBL1124279, “N,N-Dialkylated monophenolic trans-2-phenylcyclopropylamines: novel central 5-hydroxytryptamine receptor agonists” (J Med Chem, 1988)

How the values were obtained:
[1] = target: T1, Serotonin (5-HT) receptor (Rattus norvegicus) (UniProt P35563+P35365+P32305+P31388+Q9JJ16+P28564+P30994+Q62758+P08909+P14842+P30940+P35364+P19327+P28565); assay: Evaluated for receptor mediated feedback inhibition of 5-HTP formation in hemisphere of rat brain when administered subcutaneously; format: functional
Method in brief: (§1)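 Reserpinized male Sprague-Dawley rats (200–300 g), compounds in saline (occasionally a few drops of glacial acetic acid and/or warming), near-neutral pH, given sc at 5 or 10 mL/kg. Reserpine was in acetic acid/5.5% glucose. 5-HTP formation was measured in the brain part. The ED50 is the dose giving a half-maximal decrease, from dose-response curves of four to six doses (n = 3-4).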

[2] = target: T1, Serotonin (5-HT) receptor (Rattus norvegicus); assay: Evaluated for receptor mediated feedback inhibition of 5-HTP formation in striatum tissue of rat brain when administered subcutaneously; format: functional, tissue-based; method in brief: as §1
[3] = target: T1, Serotonin (5-HT) receptor (Rattus norvegicus); assay: Evaluated for receptor mediated feedback inhibition of 5-HTP formation in limbic tissue of rat brain when administered subcutaneously; format: functional, tissue-based; conditions: Limbic system; method in brief: as §1

Row | Structure (SMILES) | ED50 [1] | ED50 [2] | ED50 [3]
1 | CCCN(CCC)C1CC1c1ccccc1O (stereo in doubt; 8) | 0.36 µmol/kg | 0.36 µmol/kg | 0.41 µmol/kg
2 | CCCN(CCC)C1CC1c1ccccc1OC (stereo not given) | 0.72 µmol/kg |  | 0.93 µmol/kg
3 | CCCN(CCC)C1CC1c1cccc(O)c1 (stereo in doubt; (+)-18) | > 50 µmol/kg | > 50 µmol/kg | > 50 µmol/kg
4 | CCCN(CCC)C1CC1c1cccc(O)c1 (single isomer, unassigned; (-)) | 0.35 µmol/kg | 0.28 µmol/kg | 0.34 µmol/kg
5 | CCCN(CCC)C1CC1c1ccc(O)c(O)c1 (stereo not given) | > 50 µmol/kg | > 50 µmol/kg | > 50 µmol/kg
6 | CCN(CC)C1CC1c1ccccc1O (stereo not given) | 0.8 µmol/kg | 1.2 µmol/kg | 0.82 µmol/kg
7 | CCCCN(CCCC)C1CC1c1ccccc1O (stereo not given) | > 50 µmol/kg | > 50 µmol/kg | > 50 µmol/kg
8 | CCCN(CCC)[C@@H]1CCc2cccc(O)c2C1 | 0.077 µmol/kg | 0.065 µmol/kg | 0.061 µmol/kg
9 | CCCN(CCC)C1CC1c1cccc(O)c1 (stereo in doubt; 18) | 0.58 µmol/kg | 0.47 µmol/kg | 0.66 µmol/kg
10 | CCCN(CCC)C1CC1c1ccccc1O (single isomer, unassigned; (-)) | 0.38 µmol/kg | 0.26 µmol/kg | 0.28 µmol/kg
11 | CCCN(CCC)C1CC1c1ccccc1O (single isomer, unassigned; (+)) | > 50 µmol/kg | 14.5 µmol/kg | > 50 µmol/kg
12 | CN(C)C1CC1c1ccccc1O (stereo not given) | 9.31 µmol/kg | 3.45 µmol/kg | 6.2 µmol/kg
13 | CCN(CC)C1CC1c1cccc(O)c1 (stereo not given) | 0.4 µmol/kg | 0.32 µmol/kg | 0.34 µmol/kg
14 | CCCCN(CCCC)C1CC1c1cccc(O)c1 (stereo not given) | > 50 µmol/kg | > 50 µmol/kg | > 50 µmol/kg
15 | CCCN(CCC)C1CC1c1ccc(O)cc1 (stereo not given) | > 50 µmol/kg | > 50 µmol/kg | > 50 µmol/kg
16 | CN(C)C1CC1c1cccc(O)c1 (stereo not given) | 25.1 µmol/kg | 8.59 µmol/kg | 10.8 µmol/kg
17 | CCCN(CCC)C1CC1c1cccc(OC)c1 (stereo not given) | 1.43 µmol/kg | 1.17 µmol/kg | 2.06 µmol/kg
